In ChEMBL document CHEMBL1125894, “Dual-action cephalosporins: cephalosporin 3'-quaternary ammonium quinolones” (1991):
Values after ≈ are worked out from the molar mass of the structure shown.

Experiments:
Escherichia coli [1] = experiment: Concentration required for 90% inhibition against 60 kDa penicillin-binding protein 3 binding using [14C]-Pen G as the radioligand.
Outline: (§1)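 Solubilized membranes from sonicated E. coli DC-0 were used. PBP binding was measured as inhibition of [14C]penicillin G binding to each PBP.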

Klebsiella pneumoniae [2] = experiment: In vitro antibacterial activity against Klebsiella pneumoniae A; type: functional
Outline: (§2)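 Serial 2-fold dilutions in the NCCLS broth microdilution method for aerobic nonfastidious organisms, with an 18-h incubation. The value is reported as the minimum inhibitory concentration (MIC).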

Streptococcus pneumoniae [3] = experiment: In vivo activity in murine against Streptococcus pneumoniae 6301 infection after sc administration.; type: functional
Outline: (§3)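 Mouse protection test in CD1 Swiss albino mice (18–20 g). Mice were infected intraperitoneally with 0.5 mL of a diluted bacterial suspension, then treated within 5 min with one 1.0 mL subcutaneous dose at the dorsal base of the neck. Doses ranged from 0.05 to 250 mg/kg, with six mice per group. ED50 was calculated by the Reed–Muench method.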

Serratia marcescens = experiment: In vitro antibacterial activity against Serratia marcescens SM; type: functional; outline: as §2
Escherichia coli [4] = experiment: Antibacterial activity against Escherichia coli DC-O; type: functional; outline: as §2
Citrobacter freundii [5] = experiment: In vitro antibacterial activity against Citrobacter freundii BS 16; type: functional; outline: as §2
Citrobacter freundii [6] = experiment: In vivo activity in murine against Citrobacter freundii BS#16 infection after sc administration.; type: functional
Outline: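 CD1 Swiss albino mice (18–20 g) infected intraperitoneally with 0.5 mL diluted bacterial culture suspension. Single subcutaneous treatment within 5 min, 1.0 mL at dorsal base of neck, serial dilutions spanning 0.05–250 mg/kg. Six mice per treatment and control group. ED50 (50% protective dose) derived by Reed and Muench method.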

Escherichia coli [7] = experiment: In vivo activity in murine against Escherichia coli 257 infection after sc administration.; type: functional; conditions: Escherichia coli, sc; read-out: ED50; outline: as §3
Pseudomonas aeruginosa = experiment: In vivo activity in murine against Pseudomonas aeruginosa 5712 infection after sc administration.; type: functional; conditions: Pseudomonas aeruginosa, sc; read-out: ED50
Outline: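 Mouse protection test in CD1 Swiss albino mice (18–20 g) infected intraperitoneally with 0.5 mL of diluted P. aeruginosa suspension. Mice received 1.0 mL subcutaneously at the neck base within 5 min of infection and a second treatment 3 h after infection. Doses ranged from 0.05 to 250 mg/kg, with six mice per group. ED50 was calculated by the Reed–Muench method.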

Klebsiella pneumoniae [8] = experiment: In vivo activity in murine against Klebsiella pneumoniae A infection after sc administration.; type: functional; outline: as §3
Streptococcus pneumoniae [9] = experiment: In vitro antibacterial activity against Streptococcus pneumoniae 6301; type: functional
Outline: (§4)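 Broth macrodilution with serial 2-fold dilutions in cation-supplemented Mueller-Hinton broth containing 10% goat serum. The value is reported as the MIC.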

[10] = biological target: T1, Penicillin-binding protein 1A (Escherichia coli K-12) (UniProt P02918); experiment: Concentration required for 90% inhibition against 90 kDa penicillin-binding protein 1a binding using [14C]-Pen G as the radioligand.; outline: as §1
T1 sequence (whole entry): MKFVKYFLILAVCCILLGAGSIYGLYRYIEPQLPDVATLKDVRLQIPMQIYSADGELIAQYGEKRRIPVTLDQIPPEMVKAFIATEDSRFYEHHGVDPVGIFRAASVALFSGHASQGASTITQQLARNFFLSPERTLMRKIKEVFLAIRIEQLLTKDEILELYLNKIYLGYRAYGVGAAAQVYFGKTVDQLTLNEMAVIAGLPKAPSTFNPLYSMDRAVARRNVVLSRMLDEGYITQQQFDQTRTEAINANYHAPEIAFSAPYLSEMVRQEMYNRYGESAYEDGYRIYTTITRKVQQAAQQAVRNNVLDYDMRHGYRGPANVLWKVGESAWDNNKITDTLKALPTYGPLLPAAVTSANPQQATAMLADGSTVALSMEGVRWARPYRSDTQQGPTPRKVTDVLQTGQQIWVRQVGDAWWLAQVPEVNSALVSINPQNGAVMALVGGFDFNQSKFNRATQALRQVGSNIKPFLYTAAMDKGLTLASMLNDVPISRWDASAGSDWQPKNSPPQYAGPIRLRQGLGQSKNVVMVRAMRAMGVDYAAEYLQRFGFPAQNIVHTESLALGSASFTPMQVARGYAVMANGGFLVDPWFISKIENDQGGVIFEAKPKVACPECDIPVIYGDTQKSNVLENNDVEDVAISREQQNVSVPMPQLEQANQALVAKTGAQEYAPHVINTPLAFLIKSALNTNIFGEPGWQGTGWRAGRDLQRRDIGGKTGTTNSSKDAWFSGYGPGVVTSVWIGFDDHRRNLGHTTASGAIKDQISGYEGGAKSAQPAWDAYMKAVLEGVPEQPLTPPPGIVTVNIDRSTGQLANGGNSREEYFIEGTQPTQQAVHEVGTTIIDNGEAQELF

Streptococcus pyogenes = experiment: In vitro antibacterial activity against Streptococcus pyogenes 4; type: functional; outline: as §4
Escherichia coli [11] = experiment: In vitro antibacterial activity against Escherichia coli 257; type: functional; outline: as §2
Enterobacter cloacae = experiment: In vitro antibacterial activity against Enterobacter cloacae 5699; type: functional; outline: as §2

## CC(C)(O/N=C(\C(=O)N[C@@H]1C(=O)N2C(C(=O)[O-])=C(C[N+]3(C)CCN(c4c(F)cc5c(=O)c(C(=O)O)cn(CCF)c5c4F)CC3)CS[C@H]12)c1csc(N)n1)C(=O)O
Escherichia coli [1]
  Concentration: 0.1 µg/mL
Klebsiella pneumoniae [2]
  MIC: 0.25 µg/mL (≈ 0.299 µM)
Streptococcus pneumoniae [3]
  ED50: 8 mg/kg
Serratia marcescens
  MIC: 1 µg/mL (≈ 1.19 µM)
Escherichia coli [4]
  MIC: 0.2 µg/mL (≈ 0.239 µM)
Citrobacter freundii [5]
  MIC: 2 µg/mL (≈ 2.39 µM)
Citrobacter freundii [6]
  ED50: 9 mg/kg
Escherichia coli [7]
  ED50: 0.28 mg/kg
Pseudomonas aeruginosa
  ED50: > 250 mg/kg
Klebsiella pneumoniae [8]
  ED50: 3 mg/kg
Streptococcus pneumoniae [9]
  MIC: 0.5 µg/mL (≈ 0.597 µM)
[10]
  Concentration: 2 µg/mL
Streptococcus pyogenes
  MIC: 0.5 µg/mL (≈ 0.597 µM)
Escherichia coli [11]
  MIC: 0.25 µg/mL (≈ 0.299 µM)
Enterobacter cloacae
  MIC: 0.25 µg/mL (≈ 0.299 µM)
